Results on nine molecules are retold here after ChEMBL document CHEMBL2331221, “Potent elastase inhibitors from cyanobacteria: structural basis and mechanisms mediating cytoprotective and anti-inflammatory effects in bronchial epithelial cells” (J Med Chem, 2013).

The species entered for one assay is Homo sapiens. Description: Inhibition of human pancreatic chymotrypsin assessed as proteolysis using N-succinyl-Ala-Ala-Pro-Phe-p-nitroanilide substrate incubated at 10 uM for 30 mins prior to substrate addition. On the set-up: scale not given: the % may be the effect or the level left. Summed up: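 Pancreatic chymotrypsin, bovine at 100 μg/mL or human at 50 μg/mL; reaction buffer, enzyme and inhibitor (DMSO) incubated 30 min at room temperature, then substrate added (bovine: N-succinyl-Gly-Gly-Phe-pNA; human: N-succinyl-Ala-Ala-Pro-Phe-pNA). Absorbance read at 405 nm; activity from reaction slope relative to solvent control.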

Assay [1] in a line: Inhibition of human pancreatic chymotrypsin assessed as proteolysis using N-succinyl-Ala-Ala-Pro-Phe-p-nitroanilide substrate incubated for 30 mins prior to substrate addition.
Assay [2] is described as follows: Inhibition of bovine pancreatic chymotrypsin assessed as proteolysis using N-succinyl-Gly-Gly-Phe-p-nitroanilide substrate incubated for 30 mins prior to substrate addition. On the set-up: species or system Bos taurus.
Assay [3] can be described thus: Inhibition of porcine pancreatic elastase assessed as proteolysis using N-succinyl-Ala-Ala-Ala-p-nitroanilide substrate incubated for 15 mins prior to substrate addition measured every 30 seconds. Details: species or system Sus scrofa.
Assay [4] deals with T1, Neutrophil elastase (Homo sapiens) (UniProt P08246).
T1 sequence (whole entry): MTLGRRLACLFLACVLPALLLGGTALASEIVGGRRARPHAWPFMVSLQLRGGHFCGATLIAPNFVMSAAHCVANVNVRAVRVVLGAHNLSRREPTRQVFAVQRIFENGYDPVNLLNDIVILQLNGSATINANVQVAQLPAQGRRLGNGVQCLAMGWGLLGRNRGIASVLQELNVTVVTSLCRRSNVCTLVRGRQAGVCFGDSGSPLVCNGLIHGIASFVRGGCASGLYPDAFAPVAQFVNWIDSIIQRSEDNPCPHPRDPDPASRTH
The following applies: BEAS2B, 100 uM.

Assay [5] has as its target T1, Neutrophil elastase (Homo sapiens). The note with it: BEAS2B, 100 uM. This is another data set of the same source.
Assay [6] shares this target. The following applies: BEAS2B, 100 uM. This is another data set of the same source.
A short description of assay [7]: Antiproteolytic activity against elastase (unknown origin). On the set-up: species or system Homo sapiens. In short, it runs like this:
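Inhibitor in DMSO pre-incubated with elastase in Tris-HCl pH 8.0 for 15 min at room temperature. Reaction started with N-succinyl-Ala-Ala-Ala-p-nitroanilide (2 mM in the added substrate solution). Absorbance at 405 nm read every 30 s. Activity is the initial slope of each progress curve, as percent of the uninhibited reaction.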

The structures appear in SMILES notation. The source made the active and inactive calls. The rule behind the calls is not given here. Bounds are passed on as bounds.

In general, IC50 refers to the concentration needed to halve the response being measured.

On to `C/C=C1\NC(=O)[C@@H](NC(=O)[C@@H](NC(=O)[C@@H](COS(=O)(=O)O)OC)[C@@H](C)CC)[C@@H](C)OC(=O)[C@H]([C@H](C)CC)NC(=O)[C@H](Cc2ccccc2)N(C)C(=O)[C@H](Cc2ccccc2)N2C(=O)[C@H](CC[C@H]2O)NC1=O` [symplostatin 7], for which the Activity in the assay filed under Homo sapiens amounted to 70.7%. In addition, in assay [1], the IC50 is more than 10 µM.

As to `CC(C)(C)C(=O)Oc1ccc(S(=O)(=O)Nc2ccccc2C(=O)NCC(=O)O)cc1`, the Activity in the assay listed under Homo sapiens was determined as 55.1%. Besides, the IC50 was more than 10 µM in assay [1], 4.08 µM in assay [2] and 2.81 µM in assay [3]. Further, the inhibition result in assay [4], in assay [5] and in assay [6] was “Active” throughout.

For `C/C=C1\NC(=O)[C@@H](NC(=O)[C@@H](NC(=O)[C@@H](COS(=O)(=O)O)OC)[C@@H](C)CC)[C@@H](C)OC(=O)[C@H]([C@H](C)CC)NC(=O)[C@H](Cc2ccc(O)cc2)N(C)C(=O)[C@H](Cc2ccccc2)N2C(=O)[C@H](CC[C@H]2O)NC1=O` [symplostatin 10], in the assay listed under Homo sapiens, the Activity was determined as 79.4%. The half-inhibitory concentration (IC50) in assay [1] is more than 10 µM.

Molecule `C/C=C1\NC(=O)[C@@H](NC(=O)[C@@H](NC(=O)[C@H](C)NC(=O)CCC)C(C)C)[C@@H](C)OC(=O)[C@H](C(C)C)NC(=O)[C@H](Cc2ccc(O)cc2)N(C)C(=O)[C@H](Cc2ccccc2)N2C(=O)[C@H](CC[C@H]2O)NC1=O` [LYNGBYASTATIN 9] had an IC50 in assay [7] of 0.12 µM.

Regarding `C/C=C1\NC(=O)[C@@H](NC(=O)[C@@H](NC(=O)[C@@H](COS(=O)(=O)O)OC)C(C)C)[C@@H](C)OC(=O)[C@H](C(C)C)NC(=O)[C@H](Cc2ccc(O)cc2)N(C)C(=O)[C@H](Cc2ccccc2)N2C(=O)[C@H](CC[C@H]2O)NC1=O` [symplostatin 9], in the assay filed under Homo sapiens, the Activity was found to be 73.9%. Besides, the IC50 in assay [1] was more than 10 µM.

In the case of `C/C=C1\NC(=O)[C@@H](NC(=O)[C@@H](NC(=O)[C@@H](COS(=O)(=O)O)OC)C(C)C)[C@@H](C)OC(=O)[C@H]([C@H](C)CC)NC(=O)[C@H](Cc2ccc(O)cc2)N(C)C(=O)[C@H](Cc2ccccc2)N2C(=O)[C@H](CC[C@H]2O)NC1=O` [symplostatin 8], the Activity in the assay listed under Homo sapiens was 69%. Moreover, in assay [1], the IC50 is more than 10 µM.

In assay [7], `C/C=C1\NC(=O)[C@@H](NC(=O)[C@@H](NC(=O)[C@H](C)NC(C)=O)C(C)C)[C@@H](C)OC(=O)[C@H](C(C)C)NC(=O)[C@H](Cc2ccc(O)cc2)N(C)C(=O)[C@H](Cc2ccccc2)N2C(=O)[C@H](CC[C@H]2O)NC1=O` [LYNGBYASTATIN 8] came in with an IC50 of 0.12 µM.

As for `C/C=C1\NC(=O)[C@@H](NC(=O)[C@H](CCc2ccc(O)cc2)NC(=O)[C@H](C)NC(=O)[C@H](O)COS(=O)(=O)O)[C@@H](C)OC(=O)[C@H](C(C)C)NC(=O)[C@H](Cc2ccc(O)cc2)N(C)C(=O)[C@H](Cc2ccccc2)N2C(=O)[C@H](CC[C@H]2O)NC1=O` [LYNGBYASTATIN 4], the Activity in the assay listed under Homo sapiens came to 72.2%. Besides, the IC50 in assay [1] is more than 10 µM.

On to `C/C=C1\NC(=O)[C@@H](NC(=O)[C@@H](NC(=O)[C@@H](COS(=O)(=O)O)OC)C(C)C)[C@@H](C)OC(=O)[C@H](C(C)C)NC(=O)[C@H](Cc2ccccc2)N(C)C(=O)[C@H](Cc2ccccc2)N2C(=O)[C@H](CC[C@H]2O)NC1=O` [symplostatin 6], for which the Activity in the assay filed under Homo sapiens is 90.6%. Further, in assay [1], the IC50 is more than 10 µM.
